Sampled rows, rich in hits. Any-hit rate of the full collection: about 1.8%.
EphB4 ephrin blk: EphB4-ephrin-B2 interaction antagonism; inhibition, % at 7 µM; EphB4 LBD / TNYL-RAW-Alexa532 peptide, fluorescence polarization; AID 720; P54760; hit rate 0.15% among 97,000;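 active = inhibition above the screen-wide mean inhibition plus 3 SD, cut at about 15% in these data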;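 also: 0% = DMSO wells and 100% = excess unlabeled TNYL-RAW peptide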
Target sequence (P54760 whole entry, looked up, the tested form may be a part): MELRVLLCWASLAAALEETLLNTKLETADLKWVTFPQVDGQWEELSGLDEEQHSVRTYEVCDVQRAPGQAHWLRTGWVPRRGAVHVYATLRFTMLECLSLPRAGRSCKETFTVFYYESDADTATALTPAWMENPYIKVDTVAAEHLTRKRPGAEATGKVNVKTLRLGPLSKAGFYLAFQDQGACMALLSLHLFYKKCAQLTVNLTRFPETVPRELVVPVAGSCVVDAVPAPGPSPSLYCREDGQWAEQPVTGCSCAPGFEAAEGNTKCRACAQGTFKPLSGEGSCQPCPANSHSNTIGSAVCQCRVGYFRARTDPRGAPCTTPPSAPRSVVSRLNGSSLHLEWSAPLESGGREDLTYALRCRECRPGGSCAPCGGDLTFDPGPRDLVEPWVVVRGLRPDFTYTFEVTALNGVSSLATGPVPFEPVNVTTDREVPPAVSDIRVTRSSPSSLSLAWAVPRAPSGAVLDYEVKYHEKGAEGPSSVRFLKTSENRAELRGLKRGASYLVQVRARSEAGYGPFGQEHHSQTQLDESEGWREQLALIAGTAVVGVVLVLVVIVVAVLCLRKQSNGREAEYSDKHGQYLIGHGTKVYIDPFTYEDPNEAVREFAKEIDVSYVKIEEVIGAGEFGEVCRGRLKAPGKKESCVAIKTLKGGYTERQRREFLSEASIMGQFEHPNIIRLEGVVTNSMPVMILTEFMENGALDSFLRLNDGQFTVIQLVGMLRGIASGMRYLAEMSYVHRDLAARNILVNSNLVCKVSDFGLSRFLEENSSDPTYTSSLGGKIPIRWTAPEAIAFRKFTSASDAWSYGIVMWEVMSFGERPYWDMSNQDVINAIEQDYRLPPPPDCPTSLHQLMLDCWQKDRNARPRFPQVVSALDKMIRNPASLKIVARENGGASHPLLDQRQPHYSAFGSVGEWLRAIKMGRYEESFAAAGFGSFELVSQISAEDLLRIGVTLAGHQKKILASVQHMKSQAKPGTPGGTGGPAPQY
Rev-RRE block: HIV Rev-RRE protein-RNA interaction inhibition; inhibition, % at 8 µM; Rev peptide-RRE RNA binding, FRET; AID 704; P05866; hit rate 0.79% among 97,000;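 active = inhibition above the screen-wide mean plus 3 SD, cut at about 35% in these data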;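 also: 0% = median DMSO wells and 100% = median Neomycin B control wells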
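Assay system: Rev peptide and RRE RNA, both fluorescently labelled; times: 5 min preincubation and 15 min binding, 25 °C; detection: FRET, ex 480 nm, em 540 and 671 nm; read-out basis: % inhibition from 671/540 nm acceptor-to-donor ratio, scaled between controls; benchmarks: DMSO low control, neomycin B high control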
PTPN22 act: LYP (human) phosphatase activation. activation, % at 2 µM. recombinant LYP, DiFMUP fluorescence; 0 = plate median, 100 = signal doubled. Q9Y2R2. AID 697. hit rate 0.11% among 96,000;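 active = activation at 2 µM above a set limit, the mean plus 5 SD, cut at about 37% in these data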
PLK1 kinase inh: inhibitors of human PLK1 kinase | P53350 | recombinant PLK1 kinase, TR-FRET peptide phosphorylation | hit rate 0.53% among 97,000 | inhibition, % at 10 µM;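 active = inhibition of 50% or more in the single-concentration screen; inactive = inhibition below 50%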;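 also: 0% = DMSO max control and 100% = H-89 dihydrochloride min control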
PTPN22 inh 2: LYP (human) phosphatase inhibition | Q9Y2R2 | recombinant LYP catalytic domain, DiFMUP fluorescence | inhibition, % at 2 µM | hit rate 0.21% among 96,000;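 active = inhibition at 2 µM at or above a set limit, the screen mean plus 3 SD, cut at about 24% in these data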;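 also: 0% = DMSO with enzyme and 100% = enzyme fully blocked by orthovanadate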
PLK1 PBD inh: inhibitors of human Plk1 polo box domain binding. P53350. Plk1 PBD phosphopeptide binding, fluorescence polarization. inhibition, %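 (tested at about 20 µM)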. hit rate 0.13% among 97,000. AID 693; in the data active = inhibition above about 34%, passing the limit was not always enough
PBD redox DR: counter-screen for Plk1 PBD inhibitors: redox cycling H2O2 generation. shares compounds with PLK1 PBD inh. DTT. EC50, µM. 120 tested, under 10 active. AID 876
PTPN22 act conf: LYP (PTPN22) phosphatase activation confirmation. shares compounds with PTPN22 act. Recombinant LYP, DIFMUP fluorescence; zero set by plate's median compound well. activation, % at 2 µM. 100 tested, under 10 active. AID 1031
* hit, by the source's call; x = no result given. Unless noted, no rule for the calls is given here.

SMILES	EphB4 ephrin blk	Rev-RRE block	PTPN22 act	PLK1 kinase inh	PTPN22 inh 2	PLK1 PBD inh	PTPN22 act conf	others
COc1ccc(NC(C)=O)cc1NC(=O)CCn1c(=O)sc2ccccc21	1	5	40*	-10	-39	5	3
COc1ccc(C2C(C(C)=O)=C(C)N=c3s/c(=C\c4ccco4)c(=O)n32)c(OC)c1 (stereo not drawn)	3	11	2	-8	-3	-23	x
O=c1c2c(nc3cc(-c4cccc(Cl)c4)[nH]n13)CCC2	9	3	43*	-9	-37	1	-5
CN(C)CC(C)(C)CNS(=O)(=O)CC12CCC(CC1=O)C2(C)C (stereo not drawn)	3	7	-6	-7	4	-21	x
O=C(Nc1ccc2c(c1)C(=O)N(CC1CCCO1)C2=O)c1ccc(Cl)c(Cl)c1 (stereo not drawn)	1	17	37*	0	-33	-2	1
O=C(Nc1ccc2c(c1)OCCO2)C1CCCN(S(=O)(=O)c2cccc3nsnc23)C1 (stereo not drawn)	-1	7	42*	-14	-47	1	-5
CCOc1ccc(C2=Nn3c(nnc3-c3ccc(OC)cc3)SC2)cc1	7	3	-6	-9	6	1	x
O=C(CC1Nc2ccccc2NC1=O)NCCc1ccccc1 (stereo not drawn)	5	6	-4	-6	7	10	x
CCOC(=O)C1CCN(Cc2coc3c(Cl)cc(Cl)cc3c2=O)CC1	2	3	39*	-13	-39	3	-1
CCOC(=O)c1cnn(-c2nc(-c3ccc(F)cc3)cs2)c1C(F)(F)F	-7	17	40*	-17	-34	15	-3
CC(C)CNC(=S)NNC(=O)c1csc2ccccc12	0	-1	37*	48	-43	29	3
COC(=O)C1=C(N)Oc2cc(C)n(CC3CCCO3)c(=O)c2C1c1ccc(Cl)cc1 (stereo not drawn)	-6	7	2	-3	-2	-6	x
Cc1cc(N2CCOCC2)nc2ccc(NC(=O)CCC(=O)N3CCCCC3)cc12	1	3	38*	-2	-42	-10	-1
COC(=O)c1ccc(C)c(NS(=O)(=O)c2ccc3c(c2)OCCO3)c1	0	2	42*	-5	-38	10	-1
CCOC(=O)Cc1csc(NC(=O)CCCCCN2C(=O)c3ccccc3C2=O)n1	5	7	-9	-8	7	16	x
O=C(CCCC(=O)N(CC(=O)NC1CCCC1)Cc1ccc(F)cc1)Nc1ccccn1	-3	2	38*	-4	-41	5	-4
CCOC(=O)CSc1cc(=O)n(CC)c2ccccc12	-4	3	64*	-8	-58	-17	10
CN(C)CCNc1ncnc2c1sc1nc(N3CCOCC3)c3c(c12)CC(C)(C)SC3	2	8	49*	-9	-54	-20	7
C=CCNC(=S)NNC(=O)COc1cccc(Cl)c1	0	4	12	-3	-8	10	x
COc1cc(/C=c2\sc3nc(-c4ccncc4)nn3c2=O)ccc1OC(C)=O	-3	9	-4	1	3	-29	x
Cc1ccc(CNc2ccc(N3CCOCC3)cc2)s1	10	2	-1	-3	0	-2	x
CCC(=O)c1ccc(N2CCN(C(=O)Cc3ccccc3)CC2)c(F)c1	-4	6	41*	-17	-41	3	4
CCOCc1nnc(NC(=O)CSCc2ccccc2)s1	-6	2	42*	-6	-41	-5	-1
O=C(CN(C(=O)CNC(=O)c1ccco1)c1ccc(Cl)c(Cl)c1)NC1CCCCC1	-4	5	0	-1	0	29	x
Cc1ccc(/C=C2/CCc3c([nH]c4ccccc34)C2=O)cc1	0	7	2	-2	1	13	x
SMILES	EphB4 ephrin blk	Rev-RRE block	PTPN22 act	PLK1 kinase inh	PTPN22 inh 2	PLK1 PBD inh	PTPN22 act conf	others
CCn1cc(C(=O)NC(=S)Nc2cccc(O)c2)cn1	-3	-5	7	-10	-12	16	x
COc1ccc(N=NC2=C(O)CC(C)(C)CC2=O)cc1	-3	11	-4	-16	6	9	x
Oc1ccc(N=Nc2n[nH]c(-c3ccc(Cl)cc3)n2)cc1	6	11	10	-10	-7	-21	x
CCn1ccc(C(=O)Nc2ccc(N(C)C(C)=O)cc2)n1	6	4	-4	-4	4	52*	x	PBD redox DR=>50
CCOC(=O)C1=C(CSc2nc(CC)c(C)cc2C#N)OC(N)=C(C#N)C1c1ccccc1 (stereo not drawn)	-6	18	2	-8	-2	21	x
O=C1C(C2=C(O)c3ccccc3C2=O)=Nc2ccccc21	-5	13	12	23	-14	66*	x	PBD redox DR=29*
COc1ccc(-c2cc(C(=O)O)c3c(C)nn(-c4ccccn4)c3n2)cc1	6	11	2	-10	1	-7	x
Cc1ccc2cc3c(N)c(C(=O)N4CCOCC4)sc3nc2c1	2	31	-8	-8	8	-21	x
c1ccc2[nH]c(CN3CCOCC3)nc2c1	0	7	-6	-14	7	8	x
Cc1ccc(-c2nc(CCN3C(=O)c4ccccc4C3=O)cs2)cc1	5	10	48*	-15	-44	6	5
CCn1c(-c2ccc3ncccc3c2)n[nH]c1=S	-2	3	42*	-4	-39	2	3
Cc1cccc(C)c1NC1=NC(=S)N(c2ccccc2)C12CCOC(C)(C)C2 (stereo not drawn)	8	2	-13	-3	13	111*	x	PBD redox DR=>50
O=C1Nc2ccc([N+](=O)[O-])cc2C1(O)N1CCCCC1 (stereo not drawn)	0	3	-8	-14	11	57*	x	PBD redox DR=>50
Cc1ccccc1C(=O)NC(=S)NCC1CCCO1 (stereo not drawn)	3	-2	39*	-11	-35	44	1
CSc1nc(-c2ccccc2)nn1C(=O)c1ccccc1	-7	6	52*	-3	-48	5	-2
CC(C)Nc1nnc(SCC(=O)c2c(N)n(Cc3ccccc3)c(=O)n(C)c2=O)s1	1	4	-9	0	13	45*	x	PBD redox DR=>50
COc1ccc(N=C2C(=Nc3ccc(OC)cc3)N(c3ccc(N(C)C)cc3)C(=S)N2c2ccc(OC)cc2)cc1	-1	-3	0	-9	3	-20	x
O=C(CN(C1CCCCC1)C1CCCCC1)N1CCc2ccccc2C1	-4	8	1	-13	-3	7	x
